From ChEMBL document CHEMBL1121437, “Structure--antitubulin activity relationship in steganacin congeners and analogues. Inhibition of tubulin polymerization in vitro by (+/-)-isodeoxypodophyllotoxin” (J Med Chem, 1980) come the findings set out here.

Test [1] deals with T1, Tubulin (Sus scrofa, UniProt P02554+P02550). As to the kind of experiment: Binding affinity against tubulin using [3H]colchicine as radioligand. The format is protein assay.
The target of test [2] is T1, Tubulin. The experiment in a line: (§1) Tested for the inhibition of polymerization rate of tubulin microtubule assembly. The format is functional. An outline of the steps:
(§2)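 Porcine brain tubulin (three cycles, ca. 1 mg/mL, 15% MAPs) in 0.1 M MES, 0.5 mM MgCl2, 1 mM EGTA, 1 mM GTP, pH 6.6. Compound (from 10^-2 M DMSO stock) preincubated with tubulin 1 h at 37 °C, cooled to 4 °C for 30 min, then warmed to 37 °C. Turbidity followed at 350 nm. I50 = concentration halving maximum polymerization rate.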

Another test addresses Tubulin (Sus scrofa) (UniProt P02554+P02550). Described as §1. The format is functional. Put shortly: as §2
Test [3] concerns the target T1, Tubulin. The experiment in a line: Binding affinity against tubulin usingf [3H]-colchicine as radioligand. The format is protein assay.

Broadly, the Ki is the dissociation constant of the complex between target and ligand, obtained from inhibition or displacement. The low end stands for tighter binding, the high end for weaker binding.

Tubulin (Sus scrofa), sequence (P02550 whole entry, looked up): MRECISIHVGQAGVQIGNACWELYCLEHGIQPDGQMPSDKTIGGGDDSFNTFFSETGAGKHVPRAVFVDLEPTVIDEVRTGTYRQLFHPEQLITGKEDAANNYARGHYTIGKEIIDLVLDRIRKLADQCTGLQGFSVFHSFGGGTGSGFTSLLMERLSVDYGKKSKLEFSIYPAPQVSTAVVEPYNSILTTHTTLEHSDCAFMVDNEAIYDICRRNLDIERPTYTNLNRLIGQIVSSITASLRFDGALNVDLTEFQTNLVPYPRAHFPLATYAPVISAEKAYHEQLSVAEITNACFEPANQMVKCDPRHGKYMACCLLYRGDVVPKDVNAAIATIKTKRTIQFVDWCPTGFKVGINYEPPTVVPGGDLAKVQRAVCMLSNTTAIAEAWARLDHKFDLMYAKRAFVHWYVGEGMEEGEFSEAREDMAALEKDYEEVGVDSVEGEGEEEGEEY
Tubulin (Sus scrofa), sequence (P02554 whole entry, looked up): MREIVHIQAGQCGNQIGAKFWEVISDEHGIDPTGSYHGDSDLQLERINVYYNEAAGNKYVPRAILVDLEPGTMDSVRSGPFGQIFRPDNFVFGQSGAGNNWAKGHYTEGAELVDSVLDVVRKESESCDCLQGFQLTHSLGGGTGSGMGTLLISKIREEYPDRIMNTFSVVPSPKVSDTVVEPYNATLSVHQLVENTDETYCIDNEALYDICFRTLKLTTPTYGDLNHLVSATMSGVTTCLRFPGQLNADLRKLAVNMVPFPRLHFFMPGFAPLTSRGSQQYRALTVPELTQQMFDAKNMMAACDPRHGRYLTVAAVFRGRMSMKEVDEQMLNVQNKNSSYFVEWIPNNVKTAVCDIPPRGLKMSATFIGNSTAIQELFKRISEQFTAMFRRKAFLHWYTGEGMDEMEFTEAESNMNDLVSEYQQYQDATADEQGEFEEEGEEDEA

On to `COc1cc2c(c(OC)c1OC)-c1cc3c(cc1C[C@@H]1COC(=O)[C@H]1C2)OCO3`, for which the inhibitory constant (Ki) on Tubulin [1] stood at 100 µM. The compound also returned an I50 on Tubulin [2] of 60 µM. Besides, the I20 on Tubulin (Sus scrofa) worked out at 70 µM.
In turn, `COc1cc2c(c(OC)c1OC)-c1cc3c(cc1C[C@@H]1COC(=O)[C@@H]1C2)OCO3` yielded a Ki at Tubulin [1] of 32 µM. The compound also showed an I50 at Tubulin [2] of 5 µM. The compound also returned an I30 at Tubulin (Sus scrofa) of 700 µM.
`COc1cc(CC2CCOC2=O)c(-c2cc3c(cc2CO)OCO3)c(OC)c1OC` (stereo not drawn): the Ki on Tubulin [1] came to 185 µM.
`COc1cc([C@@H]2c3cc4c(cc3CC3COC(=O)[C@@H]32)OCO4)cc(OC)c1OC` (mixture of isomers) registered a Ki at Tubulin [1] of 201 µM. In addition, the I50 at Tubulin [2] is 2.1 µM.
Compound `COc1cc2c(c(OC)c1OC)-c1cc3c(cc1C(=O)[C@@H]1COC(=O)[C@H]1C2)OCO3` (stereo in doubt; 5) came in with a Ki on Tubulin [1] of 178 µM. At Tubulin [2], this compound showed an I50 of 125 µM.
Turning to `COc1cc2c(c(OC)c1OC)-c1cc3c(cc1C(=O)[C@@H]1COC(=O)[C@H]1C2)OCO3` (stereo in doubt; 9), the I50 on Tubulin [2] came to 110 µM. The compound also showed a Ki at Tubulin [3] of […].
`COc1cc2c(c(OC)c1OC)-c1cc3c(cc1C(=O)[C@@H]1COC(=O)[C@H]1C2)OCO3` (stereo in doubt; 12) registered an I50 on Tubulin [2] of 450 µM.
The same measure, in the same setting: the result for `COc1cc2c(c(OC)c1OC)-c1cc3c(cc1C(=O)[C@@H]1COC(=O)[C@H]1C2)OCO3` (stereo in doubt; 13) reads 375 µM; that for `COc1cc2c(c(OC)c1OC)-c1cc3c(cc1C(=O)[C@@H]1COC(=O)[C@H]1C2)OCO3` (stereo in doubt; 17), 162 µM.
As for `COc1cc2c(c(OC)c1OC)-c1cc3c(cc1[C@@H](OC(C)=O)C1COC(=O)[C@H]1C2)OCO3` (stereo partly drawn) [STEGANACIN], the Ki at Tubulin [1] was 10.5 µM. The same compound had an I50 on Tubulin [2] of 3.5 µM.
